# Laboratory results reported in ChEMBL document CHEMBL5338714, “Design, synthesis and biological evaluation of biphenyl-benzamides as potent FtsZ inhibitors” (Eur J Med Chem, 2022).
# Active and inactive are the calls of the source. The rule behind the calls is not given here.
# Columns and labels:
# [1] = Metabolic stability in rat liver microsomes assessed as compound remaining preincubated for 5 mins followed by NADPH addition measured after 15 mins by LC/MS analysis; assay type: ADME, Microsome; settings: time 20 min, read-out: Stability
# Summary of the method: (§1)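 Liver microsomes (final protein 0.75 mg/mL) with compound in 100 mM phosphate buffer pH 7.4, preincubated 5 min at 37 °C. Reaction started with NADPH regeneration system, stopped at 5, 15, 30 and 45 min with acetonitrile containing internal standard. Percent remaining measured by LC/MS, with ketanserin as reference; variation given as RSD of area ratio.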
# [2] = Metabolic stability in rat liver microsomes assessed as compound remaining preincubated for 5 mins followed by NADPH addition measured after 45 mins by LC/MS analysis; assay type: ADME, Microsome; settings: time 50 min, read-out: Stability; summary of the method: as §1
# [3] = Selectivity index, ratio of CC50 for African green monkey Vero cells to MIC for Bacillus subtilis ATCC9372; assay type: toxicity, cell-based; settings: read-out: Selectivity Index
# Summary of the method: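 CC50 in Vero cells (72 h Alamar blue) divided by broth microdilution MIC against B. subtilis ATCC9372.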
# [4] = Metabolic stability in rat liver microsomes assessed as compound remaining preincubated for 5 mins followed by NADPH addition measured after 5 mins by LC/MS analysis; assay type: ADME, Microsome; settings: time 10 min, read-out: Stability; summary of the method: as §1
# [5] = AUC (0 to infinity) in ICR mouse at 1 mg/kg, iv measured for 0.08 to 24 hrs by LC-MS/MS analysis; assay type: ADME, organism-based; parameters: dose 1 mg/kg, time upper 24 hrs, time lower 0.08 hrs, route iv; settings: in vivo
# Summary of the method: (§2)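 Male ICR mice, single intravenous dose formulated in 5% DMSO, 4% ethanol, 5% Cremophor EL, 86% water. Blood sampled at 5, 15, 30 min, 1, 2, 4, 8 and 24 h; plasma stored at -20 °C. Compound quantified by LC-MS/MS, with parameters from non-compartmental analysis.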
# Bacillus subtilis = test: Antibacterial activity against Bacillus subtilis ATCC9372 assessed as bacterial growth inhibition incubated for 18 hrs by CLSI based broth microdilution method; assay type: functional
# Summary of the method: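 CLSI broth microdilution. Log-phase bacteria in Mueller Hinton broth added to 2-fold serial dilutions spanning 128 to 0.25 or 2 to 0.004 µg/mL. Incubated aerobically for 18 h at 37 °C, then OD600 read. MIC is the lowest concentration giving ≥90% growth inhibition; three independent assays.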
# [6] = Tmax in ICR mouse at 1 mg/kg, iv measured for 0.08 to 24 hrs by LC-MS/MS analysis; assay type: ADME, organism-based; settings: in vivo, time 0.08-24 hrs; summary of the method: as §2
# [7] = Metabolic stability in human liver microsomes assessed as intrinsic clearance preincubated for 5 mins followed by NADPH addition measured upto 45 mins by LC/MS analysis; assay type: ADME, Microsome; settings: time < 50 min, read-out: CLH
# Summary of the method: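 Liver microsomes at 0.75 mg/mL final protein, with test article and NADPH regeneration system (6 mM) in 100 mM phosphate buffer, pH 7.4. Preincubated 5 min at 37 °C, then started with NADPH. Quenched with acetonitrile containing internal standard at 5, 15, 30 and 45 min, centrifuged, and percent remaining measured by LC/MS. Ketanserin served as reference.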
# [8] = biological target: T1, Cell division protein FtsZ (Staphylococcus aureus) (UniProt P0A031); test: Inhibition of recombinant Staphylococcus aureus FtsZ assessed as FtsZ polymerization at 10 ug/ml preincubated for 10 mins followed by GTP addition measured after 20 mins by TEM analysis; settings: dose 10.0 µg/ml, time 30.0 min
# T1 sequence (whole entry): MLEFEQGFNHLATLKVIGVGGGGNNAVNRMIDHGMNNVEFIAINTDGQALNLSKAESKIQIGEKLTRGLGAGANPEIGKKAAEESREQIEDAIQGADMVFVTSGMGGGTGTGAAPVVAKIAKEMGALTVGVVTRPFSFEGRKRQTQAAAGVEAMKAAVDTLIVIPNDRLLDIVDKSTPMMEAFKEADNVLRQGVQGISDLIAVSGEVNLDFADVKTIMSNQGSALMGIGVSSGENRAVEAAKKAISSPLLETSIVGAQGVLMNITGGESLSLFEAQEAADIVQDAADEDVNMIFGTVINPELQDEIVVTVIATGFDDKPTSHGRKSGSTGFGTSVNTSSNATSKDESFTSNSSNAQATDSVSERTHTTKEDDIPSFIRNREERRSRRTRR
# Summary of the method: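 Recombinant S. aureus FtsZ (12 µM) preincubated 10 min at room temperature with compound in DMSO, in 50 mM Hepes-KOH pH 6.8. KCl 50 mM, MgCl2 5 mM and GTP 1 mM then added, 20 min at 37 °C. Samples placed on glow-discharged carbon grids, stained with 1% phosphotungstic acid, imaged by TEM.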
# [9] = Metabolic stability in mouse liver microsomes assessed as compound remaining preincubated for 5 mins followed by NADPH addition measured after 15 mins by LC/MS analysis; assay type: ADME, Microsome; settings: time 20 min, read-out: Stability; summary of the method: as §1
# Staphylococcus aureus [10] = test: Bactericidal activity against Staphylococcus aureus ATCC25923 incubated for 24 hrs by broth microdilution method; assay type: functional
# Summary of the method: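 MBC from the broth microdilution plates (MHB, 2-fold dilutions). After 24 h, 5 µL aliquots from clear wells were plated on LB agar and incubated aerobically 24 h at 37 °C, then colonies counted. MBC = lowest concentration with no colonies.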
# [11] = Tmax in ICR mouse at 5 mg/kg, po measured for 0.25 to 24 hrs by LC-MS/MS analysis; assay type: ADME, organism-based; settings: in vivo, time 0.25-24 hrs
# Summary of the method: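 Male ICR mice dosed orally with a solution of 5% DMSO, 4% ethanol, 5% Cremophor EL and 86% water. Blood collected at 15, 30 min, 1, 2, 4, 6, 8 and 24 h; plasma stored at -20 °C. Plasma levels measured by LC-MS/MS; parameters by non-compartmental analysis, with bioavailability relative to the 1 mg/kg iv dose.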
# Pseudomonas aeruginosa = test: Antibacterial activity against Pseudomonas aeruginosa 15690 assessed as bacterial growth inhibition incubated for 18 hrs by CLSI based broth microdilution method; assay type: functional
# Summary of the method: (§3)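 Broth microdilution to CLSI guidelines. Log-phase bacteria grown in Mueller Hinton broth, diluted, then exposed to 2-fold serial dilutions of compound (128 to 0.25 µg/mL or 2 to 0.004 µg/mL). Incubated aerobically 18 h at 37 °C. Growth read as OD600. MIC = lowest concentration giving ≥90% growth inhibition. Three independent assays.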
# [12] = Metabolic stability in rat liver microsomes assessed as compound remaining preincubated for 5 mins followed by NADPH addition measured immediately by LC/MS analysis; assay type: ADME, Microsome; settings: read-out: Stability
# Staphylococcus aureus [13] = test: Antibacterial activity against Staphylococcus aureus ATCC25923 assessed as reduction in bacterial count at 4 times MIC measured for 3 hrs by time kill curve assay; assay type: functional, organism-based
# Summary of the method: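 Time-kill: log-phase cultures diluted to about 10^6 CFU/mL in MHB with compound at 1×, 2×, 4× or 8× MIC (vancomycin at 2× MIC), shaken at 37 °C. Samples taken at 3, 6, 12 and 24 h, serially diluted and plated on LB agar. Colonies counted after 24 h at 37 °C; detection limit 10^3 CFU/mL.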
# [14] = Metabolic stability in human liver microsomes assessed as compound remaining preincubated for 5 mins followed by NADPH addition measured after 15 mins by LC/MS analysis; assay type: ADME, Microsome; settings: time 20 min, read-out: Stability; summary of the method: as §1
# Staphylococcus aureus [15] = test: Antibacterial activity against methicillin-resistant Staphylococcus aureus shhsE1 assessed as bacterial growth inhibition incubated for 18 hrs by CLSI based broth microdilution method; assay type: functional; summary of the method: as §3
smiles,measurement,setting,value
Cc1cc(Cl)ccc1-c1cccc(COc2ccc(F)c(C(N)=O)c2F)c1,remaining at 0.25 h,[1],39%
same,remaining at 0.75 h,[2],10%
same,selectivity ratio,[3],> 645
same,remaining at 5 min,[4],73.7%
same,AUC(0-inf),[5],0.179 µg·h/mL
same,MIC,Bacillus subtilis,0.016 mg/L
same,Tmax,[6],4.98 min
same,CLint scaled,[7],0.931 L/h/kg
same,inhibition,[8],Active
same,remaining at 0.25 h,[9],11.9%
same,MBC,Staphylococcus aureus [10],0.25 mg/L
same,Tmax,[11],30 min
same,MIC,Pseudomonas aeruginosa,> 128 mg/L
same,remaining at 0 min,[12],100%
same,Activity,Staphylococcus aureus [13],Active
same,remaining at 0.25 h,[14],86.2%
same,MIC,Staphylococcus aureus [15],0.125 mg/L
